Assay [1] is described as follows: Her2 expression decrease, cell viability multiplex – SKBR3 breast tumor cells, AlphaScreen, ATP viability, primary screen (AID 461).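 On Her2 level: lower value means less Her2 protein in the cells.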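 On viability: percent of carrier control wells set as 100% viability.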 The settings on record: SKBR3 Her2 protein level, 18-24 h, measured here: SKBR3 viability, ATP luminescence, at 10 µM. A general note: In Alpha technology, singlet oxygen from a donor bead excites a nearby acceptor bead.
Assay [2] addresses Receptor tyrosine-protein kinase erbB-2 (Homo sapiens) (UniProt P04626). Described as above. Particulars: 18-24 h, at 10 µM, stronger effect = lower value.
Assay [3] can be described thus: reduced viability of SK-BR-3 breast cancer cells – cell-based, 24 h, human, pilot screen (AID 572;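 active means viability at or below 10% of carrier control in both of two separate runs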;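 further: compound exposure lasted between 18 and 24 h rather than exactly 24 h; 100% = carrier-treated control wells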). The settings on record: SK-BR-3 viability, CellTiter-Glo luminescence, at 10 µM, stronger effect = lower value. On the technique in general: In ATP-based viability assays light output follows the ATP content of the culture.
Assay [4] in a line: HUVEC growth inhibition – cell-based, human, primary screen (AID 575;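 active means viability at or below 30% in both replicate assays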;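 further: 100% = median of untreated cell wells with 0.1% DMSO on each plate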). Particulars: HUVEC proliferation, CellTiter-Glo luminescence, 72 h; at 10 µM; stronger effect = lower value. In a few lines: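 material = primary HUVEC, no more than 12 passages | input = 1250 cells per well | controls = vehicle and MePR control wells | measured by = CTG luminescence | times = 72 h compound incubation | format = collagen-coated 384-well format | read-out = % viability vs DMSO wells | doses = single 10 µM dose, 0.1% DMSO, from 5x medium stock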

The nature of assay [5]: H69AR cell proliferation blockers – human, duplicate replicates, primary screen (AID 580;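 active means viability at or under a set limit in both replicates, limit being median viability minus 3 SD, cut at about 48% in these data, passing the limit was not always enough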;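 further: 100% = mean luminescence of untreated wells and 0% = no signal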). The settings on record: H69AR lung tumor cells viability, ATP luminescence, 72 h; at 10 µM; stronger effect = lower value.
Assay [6] in a line: MRP1 drug-resistance reversers in H69AR cells – cell-based, doxorubicin co-treatment, pilot screen (AID 601;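 active means viability loss from added drug above about 55%, and viability with drug at most 40%, in both replicates, limit read from the data, passing the limit was not always enough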). The settings on record: CellTiter-Glo, 72 h, at 10 µM; for differential viability (reversal): stronger effect = higher value.
A short description of assay [7]: yeast transport mutant growth inhibition pilot in 384-well plates, post-Golgi transport modulator project (AID 636; in the data active means inhibition above about 31%). The settings on record: absorbance 615 nm, about 18 h, stronger effect = higher value.
The nature of assay [8]: growth suppression of yeast trafficking mutant, preliminary HTS, modulators of trafficking downstream of Golgi apparatus project, 1536-format plate, OD 615 nm (AID 637; in the data active means inhibition above about 30%). Particulars: yeast transport mutant growth, absorbance 615 nm, 18 h; stronger effect = higher value.
Where [9] appears, read: H69AR cells + 2 uM doxorubicin, measured here: viability with 2 uM doxorubicin, stronger effect = lower value.
[10] abbreviates: H69AR cells, compound alone cytotoxicity.

Activity calls are given as the source filed them.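 How the source made its calls, unless noted: active means Her2 level under about 52% in both replicate screens, with viability over 70% of control (limit read from the data); inconclusive means Her2 under the limit in one screen only, or viability under 70%; inactive means Her2 level above the set limit.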

Usually viability stands for a read-out of living cells in per cent, often relative to untreated cells. The term inhibition denotes the drop in the measured response relative to a control, in per cent.

Sequence of Receptor tyrosine-protein kinase erbB-2 (Homo sapiens) (P04626 whole entry, looked up): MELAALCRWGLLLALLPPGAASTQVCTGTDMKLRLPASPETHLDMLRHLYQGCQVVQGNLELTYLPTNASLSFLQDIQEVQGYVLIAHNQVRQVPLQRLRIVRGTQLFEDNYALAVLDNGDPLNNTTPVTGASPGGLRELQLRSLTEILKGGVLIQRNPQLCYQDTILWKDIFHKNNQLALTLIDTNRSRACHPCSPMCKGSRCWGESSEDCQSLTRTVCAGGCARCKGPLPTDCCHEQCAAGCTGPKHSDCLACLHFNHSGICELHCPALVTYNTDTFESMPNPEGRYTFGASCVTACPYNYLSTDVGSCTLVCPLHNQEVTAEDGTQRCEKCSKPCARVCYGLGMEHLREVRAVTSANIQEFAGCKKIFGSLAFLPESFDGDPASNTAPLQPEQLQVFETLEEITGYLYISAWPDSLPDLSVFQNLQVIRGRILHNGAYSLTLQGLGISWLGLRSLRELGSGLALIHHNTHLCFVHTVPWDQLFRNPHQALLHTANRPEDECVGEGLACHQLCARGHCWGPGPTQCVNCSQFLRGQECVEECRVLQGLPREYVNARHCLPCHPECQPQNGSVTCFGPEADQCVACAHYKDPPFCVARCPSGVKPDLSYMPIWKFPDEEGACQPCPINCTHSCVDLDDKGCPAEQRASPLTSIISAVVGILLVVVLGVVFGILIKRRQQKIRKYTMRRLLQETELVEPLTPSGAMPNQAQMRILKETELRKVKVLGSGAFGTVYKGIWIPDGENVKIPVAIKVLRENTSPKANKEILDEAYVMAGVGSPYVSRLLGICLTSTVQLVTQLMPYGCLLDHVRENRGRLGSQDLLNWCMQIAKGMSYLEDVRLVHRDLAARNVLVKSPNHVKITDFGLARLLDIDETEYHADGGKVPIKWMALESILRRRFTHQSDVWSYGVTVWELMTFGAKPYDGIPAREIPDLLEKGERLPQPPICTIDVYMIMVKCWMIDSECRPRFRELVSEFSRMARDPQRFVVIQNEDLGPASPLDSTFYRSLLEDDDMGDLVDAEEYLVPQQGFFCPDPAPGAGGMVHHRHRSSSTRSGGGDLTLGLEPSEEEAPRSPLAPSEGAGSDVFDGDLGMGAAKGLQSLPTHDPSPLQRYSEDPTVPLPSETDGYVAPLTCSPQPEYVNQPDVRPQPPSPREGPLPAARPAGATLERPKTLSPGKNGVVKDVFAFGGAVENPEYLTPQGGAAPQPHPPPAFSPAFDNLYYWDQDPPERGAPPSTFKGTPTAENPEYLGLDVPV

Consider `Cc1ccccc1CS(=O)(=O)CCC(=O)N1CCN(c2ccc(N3CCOCC3)nn2)CC1`, for which the viability was 91.5% in assay [1]; 91.5% (inactive) in assay [3]; 97.1% (inactive) in assay [4]; 103% (inactive) in assay [5]; 92.7% in assay [6] (setting [9]); 103% in assay [6] (setting [10]). Also, the Her2 level in assay [2] is 81% (inactive). In addition, the differential viability (reversal) in assay [6] (H69AR cells + 2 uM doxorubicin) was 10.7% (inactive). The figures for the inhibition in assay [7] and in assay [8] were -2.24% (inactive) and -0.73% (inactive), respectively.
As for `CC(C)C1C2=C(CC(C)(C)CC2=O)ON1c1ccccc1` (stereo not given), the viability in assay [1] is 90%; in assay [3], 90% (inactive); in assay [4], 95.8% (inactive); in assay [5], 93% (inactive); in assay [6] (setting [9]), 95.7%; in assay [6] (setting [10]) it was 93%. Further, in assay [2], the Her2 level was 90% (inactive). Further, the differential viability (reversal) in assay [6] (H69AR cells + 2 uM doxorubicin) is -2.63% (inactive). The inhibition was -1.6% (inactive) in assay [7] and -0.48% (inactive) in assay [8].
As for `CSCCC(NC(=O)c1ccco1)C(=O)OC(C)C(=O)NC(=O)NC1CCCCC1` (stereo not given), the viability in assay [1] is 88%; in assay [3], 88% (inactive); in assay [4], 96.1% (inactive); in assay [5], 111% (inactive); in assay [6] (setting [9]), 95%; in assay [6] (setting [10]), 111%. The Her2 level in assay [2] is 99% (inactive). Moreover, in assay [6] (H69AR cells + 2 uM doxorubicin), the differential viability (reversal) is 16.1% (inactive). Further, the inhibition in assay [7] is -3.9% (inactive); in assay [8], 8.52% (inactive).
With `COc1ccc(-c2ccc(-c3nnc(-c4ccncc4)o3)cc2)cc1`, the viability was 130% in assay [1]; 130% (inactive) in assay [3]; 119% (inactive) in assay [4]; 96.3% (inactive) in assay [5]; 89.5% in assay [6] (setting [9]); 96.3% in assay [6] (setting [10]). For the same compound, the Her2 level in assay [2] is 103% (inactive). In addition, the differential viability (reversal) in assay [6] (H69AR cells + 2 uM doxorubicin) is 6.73% (inactive). For the same compound, the inhibition in assay [7] is -5.87% (inactive); in assay [8], 0% (inactive).
For `Cc1cc(C)nc(SCC(=O)Nc2ccc(S(=O)(=O)Nc3nccs3)cc2)n1`, the viability in assay [1] is 110%; in assay [3], 110% (inactive); in assay [4], 97.4% (inactive); in assay [5] it was 95.7% (inactive); in assay [6] (setting [9]) it was 91%; in assay [6] (setting [10]), 95.7%. The Her2 level in assay [2] is 107% (inactive). Further, the differential viability (reversal) in assay [6] (H69AR cells + 2 uM doxorubicin) is 4.67% (inactive). Besides, the inhibition in assay [7] was -1.76% (inactive); in assay [8], 5.9% (inactive).
Turning to `CCN(CCCNC(=O)CCNC(=O)Cn1ccc2ccccc2c1=O)c1ccccc1`, the viability in assay [1] is 97.5%; in assay [3] it was 97.5% (inactive); in assay [4], 109% (inactive); in assay [5], 98.3% (inactive); in assay [6] (setting [9]), 86.5%; in assay [6] (setting [10]), 98.3%. Further, in assay [2], the Her2 level is 87.5% (inactive). Also, the differential viability (reversal) in assay [6] (H69AR cells + 2 uM doxorubicin) was 11.8% (inactive). In addition, the inhibition is -5.47% (inactive) in assay [7] and -2.86% (inactive) in assay [8].
`Cc1ccc(S(=O)(=O)Cn2nnnc2CN(Cc2ccco2)CC2CCCO2)cc1` (stereo not given): the viability in assay [1] is 90%; in assay [3], 90% (inactive); in assay [4] it was 110% (inactive); in assay [5], 83.3% (inactive); in assay [6] (setting [9]) it was 84%; in assay [6] (setting [10]), 83.3%. Moreover, the Her2 level in assay [2] was 96.5% (inactive). Also, in assay [6] (H69AR cells + 2 uM doxorubicin), the differential viability (reversal) was -0.665% (inactive). The inhibition in assay [7] is -2.53% (inactive); in assay [8], 44.8% (active).
Regarding `CC(C)(C)NC(=O)NC(=O)COc1ccccc1C#N`, the viability in assay [1] is 104%; in assay [3], 104% (inactive); in assay [4] it was 108% (inactive); in assay [5], 106% (inactive); in assay [6] (setting [9]), 80.7%; in assay [6] (setting [10]), 106%. The Her2 level in assay [2] is 90.5% (inactive). Besides, the differential viability (reversal) in assay [6] (H69AR cells + 2 uM doxorubicin) was 25.7% (inactive). For the same compound, the inhibition is -6.49% (inactive) in assay [7] and -2.38% (inactive) in assay [8].
As for `Cc1ccc2c(c1)NC(=O)C(CC(=O)NCCN(CC(C)C)CC(C)C)O2` (stereo not given), the viability in assay [1] is 88%; in assay [3] it was 88% (inactive); in assay [4], 87.3% (inactive); in assay [5], 91.6% (inactive); in assay [6] (setting [9]) it was 85.8%; in assay [6] (setting [10]), 91.6%. Further, the Her2 level in assay [2] was 93% (inactive). For the same compound, the differential viability (reversal) in assay [6] (H69AR cells + 2 uM doxorubicin) is 5.71% (inactive). For the same compound, the inhibition was 2.13% (inactive) in assay [7] and -3.28% (inactive) in assay [8].
Take `Clc1ccccc1OCc1nn2c(-c3ccncc3)nnc2s1`: the viability in assay [1] is 114%; in assay [3], 114% (inactive); in assay [4] it was 78.6% (inactive); in assay [5], 98.2% (inactive); in assay [6] (setting [9]), 92.7%; in assay [6] (setting [10]), 98.2%. Besides, the Her2 level in assay [2] is 75.5% (inactive). For the same compound, the differential viability (reversal) in assay [6] (H69AR cells + 2 uM doxorubicin) was 5.55% (inactive). In addition, the figures for the inhibition in assay [7] and in assay [8] were -5.95% (inactive) and 2.67% (inactive), respectively.
For `Cn1c(=O)c2c(nc(N3CCCCC3)n2CCSc2nc3ccccc3o2)n(C)c1=O`, the viability is 100% in assay [1]; 100% (inactive) in assay [3]; 88.4% (inactive) in assay [4]; 82.2% (inactive) in assay [5]; 80.4% in assay [6] (setting [9]); 82.2% in assay [6] (setting [10]). The Her2 level in assay [2] is 105% (inactive). Besides, the differential viability (reversal) in assay [6] (H69AR cells + 2 uM doxorubicin) is 1.8% (inactive). Further, the inhibition was -0.67% (inactive) in assay [7] and -6.39% (inactive) in assay [8].
As for `CCOC(=O)N1CCN(C(=O)CSc2nnc(Cc3ccccc3)o2)CC1`, the viability was 92.5% in assay [1]; 92.5% (inactive) in assay [3]; 76% (inactive) in assay [4]; 103% (inactive) in assay [5]; 77.2% in assay [6] (setting [9]); 103% in assay [6] (setting [10]). The Her2 level in assay [2] was 102% (inactive). The differential viability (reversal) in assay [6] (H69AR cells + 2 uM doxorubicin) was 25.7% (inactive). In addition, the figures for the inhibition in assay [7] and in assay [8] were 0.27% (inactive) and 1.97% (inactive), respectively.
In the case of `O=C(CCn1c(=S)[nH]c2cc3c(cc2c1=O)OCO3)N1CCN(C2CCCCC2)CC1`, the viability was 90.5% in assay [1]; 90.5% (inactive) in assay [3]; 93.8% (inactive) in assay [4]; 90% (inactive) in assay [5]; 92.8% in assay [6] (setting [9]); 90% in assay [6] (setting [10]). For the same compound, the Her2 level in assay [2] is 82.5% (inactive). Further, the differential viability (reversal) in assay [6] (H69AR cells + 2 uM doxorubicin) is -2.85% (inactive). In addition, the inhibition in assay [7] was -5.54% (inactive); in assay [8] it was -0.66% (inactive).
For `COc1ccc2c(c1)OC(O)(C(F)F)CC2=O` (stereo not given), the viability in assay [1] is 116%; in assay [3] it was 116% (inactive); in assay [4], 102% (inactive); in assay [5] it was 93.5% (inactive); in assay [6] (setting [9]), 91.2%; in assay [6] (setting [10]) it was 93.5%. For the same compound, the Her2 level in assay [2] was 107% (inactive). The differential viability (reversal) in assay [6] (H69AR cells + 2 uM doxorubicin) is 2.35% (inactive). Also, the figures for the inhibition in assay [7] and in assay [8] were -1.04% (inactive) and -2% (inactive), respectively.
On to `CCOCC(=O)Nc1ccc(S(=O)(=O)N2CCOCC2)cc1`, for which the viability in assay [1] is 95%; in assay [3] it was 95% (inactive); in assay [4], 92.3% (inactive); in assay [5] it was 82.5% (inactive); in assay [6] (setting [9]), 76.1%; in assay [6] (setting [10]), 82.5%. Besides, the Her2 level in assay [2] is 85% (inactive). Besides, the differential viability (reversal) in assay [6] (H69AR cells + 2 uM doxorubicin) is 6.46% (inactive). Moreover, the inhibition was -4.67% (inactive) in assay [7] and -2.7% (inactive) in assay [8].

These data come from PubChem BioAssay.
